By IC50 is commonly meant the midpoint of a concentration-inhibition curve.

Assay [1] has as its system MCF7 cells. Put plainly: Cell morphology after treatment. It counts as cell-based, human.
Assay [2] relates to MDA-MB-231 cells. Put plainly: PrestoBlue cytotoxicity assay. It counts as cell-based. The following applies: Homo sapiens, MDA-MB-231, 24 h, read-out: IC50 Value MDA-MB-231. The gist of the method:
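Cells plated at 10,000 cells/well and incubated 24 h at 37°C, 5% CO2. MCF 10A were grown in MEBM to 70–80% confluency. Treated for 24 h with eight concentrations (250, 125, 62.5, 31.25, 15.625, 7.8125, 3.9, 1.95 µg/mL) in three parallel experiments, with cisplatin as positive control.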

Consider `CC[C@H](CC[C@@H](C)[C@H]1CC[C@H]2[C@@H]3CC=C4C[C@@H](O)CC[C@]4(C)[C@H]3CC[C@]12C)C(C)C` [β-sitosterol], for which the “Cell morphology (apoptosis signs)” value in assay [1] is on record as “cell blebbing indicative of apoptotic process”. Besides, in assay [2], the IC50 is greater than 250 µg/mL.

For the origin of these results see PMC11844196 (Journal of Experimental Pharmacology, 2025).
